According to ChEMBL document CHEMBL3992512, “The Discovery and Hit-to-Lead Optimization of Tricyclic Sulfonamides as Potent and Efficacious Potentiators of Glycine Receptors” (J Med Chem, 2017):
In brackets after ≈: the same amount, converted by molar mass. Activity calls are given as the source filed them.

What was measured:
[1] = biological target: Glycine receptor alpha-3/beta (Homo sapiens) (UniProt O75311+P48167); assay: Positive allosteric modulation of human glycine alpha3beta receptor expressed in HEK293T cells assessed as compound concentration required to induce up to 3-fold leftward shift in glycine-induced increase in chloride ion flux after 4 mins by Schild plot analysis; type: cell-based
Procedure, shortened: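 HEK293T cells stably expressing human GlyRα3β, ~12000 cells/well, plated overnight and loaded with membrane potential blue dye. Glycine 1:2 dilution series premixed with compound at varying concentrations in HEPES/NaCl/mannitol buffer, pH 7.4. FLIPR fluorescence read 4 min and processed as AUC over baseline. mEC₃ is the lowest tested concentration giving a ≥3-fold leftward shift of glycine EC₅₀.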

[2] = Passive apparent permeability in MDCK cells; type: ADME, cell-based, Canis lupus familiaris; conditions: dog
Procedure, shortened: (§1)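 Bidirectional transport at 5 μM, in triplicate, across MDCK cells carrying control vector, human MDR1 or human ABCG2 (BCRP). Passive Papp is the mean of both directions in vector-control cells. Efflux ratios come from the MDR1 and BCRP lines.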

Liver [3] = assay: Drug metabolism in mouse liver microsomes assessed as oxidation of quinolinone core up to 40 mins in presence of NADPH; type: ADME, microsome
Liver [4] = assay: Drug metabolism in mouse liver microsomes assessed as oxidation of pyrrolidine ring up to 40 mins in presence of NADPH; type: ADME, microsome
Liver [5] = assay: Drug metabolism in mouse liver microsomes assessed as oxidation of benzodioxolane moiety up to 40 mins in presence of NADPH; type: ADME, microsome
Plasma [6] = assay: Unbound Cmax in mouse plasma at 50 mg/kg, ip; type: ADME, organism-based; conditions: in vivo
[7] = Intrinsic clearance in mouse liver microsomes up to 40 mins in presence of NADPH; type: ADME, microsome; conditions: read-out: CLH
human MDR1 = assay: Efflux ratio of passive apparent permeability in MDCK cells harboring human MDR1; type: ADME, cell-based, Canis lupus familiaris; conditions: dog; procedure, shortened: as §1
human BCRP = assay: Efflux ratio of passive apparent permeability in MDCK cells harboring human BCRP; type: ADME, cell-based, Canis lupus familiaris; conditions: dog; procedure, shortened: as §1
Mus musculus [8] = species: Mus musculus; assay: Ex vivo positive allosteric modulation of glycine receptor in C57BL/6 mouse spinal cord assessed as potentiation of glycine-induced post synaptic current amplitude at 0.5 uM at holding potential of -60 mV after 10 mins in presence of sodium channel inhibitor TTX/AMPA/kainate receptor antagonist CNQX/GABAa receptor antagonist bicuculline/NMDA receptor antagonist APV by electrophysiology method relative to glycine alone
Procedure, shortened: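 Adult mouse spinal cord slices; dorsal horn neurons in laminae I–II were identified histologically and confirmed glycinergic by focal glycine (20 μM) with strychnine (10 μM) reversal. Postsynaptic current amplitude was recorded with glycine 20 μM alone, then with glycine plus compound at 0.5 μM, then with strychnine added. The readout is the mean ratio of PSC amplitude (compound + glycine / glycine alone), n = 5.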

Mus musculus [9] = assay: Antiallodynic activity in mouse model of spared nerve injury-induced tactile allodynia assessed as tactile threshold at 30 mg/kg, po measured 90 mins post dose by Von Frey filament assay; type: functional, organism-based
[10] = Ratio of unbound Cmax in mouse brain to EC50 for glycine alpha3 receptor in mouse model of spared nerve injury-induced tactile allodynia at 30 mg/kg, ip
Procedure, shortened: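 After intraperitoneal dosing, brains were collected at multiple time points. Unbound brain concentration is total brain concentration × brain fraction unbound, divided by mouse GlyRα3 potentiation EC₅₀.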

[11] = biological target: T1, Glycine receptor subunit alpha-3 (Homo sapiens, UniProt O75311); assay: Positive allosteric modulation of human glycine alpha3 receptor expressed in HEK293T cells assessed as potentiation of glycine-induced increase in chloride ion flux after 4 mins by membrane potential blue dye based FLIPR assay; type: cell-based, HEK-293T
T1 sequence (O75311 whole entry): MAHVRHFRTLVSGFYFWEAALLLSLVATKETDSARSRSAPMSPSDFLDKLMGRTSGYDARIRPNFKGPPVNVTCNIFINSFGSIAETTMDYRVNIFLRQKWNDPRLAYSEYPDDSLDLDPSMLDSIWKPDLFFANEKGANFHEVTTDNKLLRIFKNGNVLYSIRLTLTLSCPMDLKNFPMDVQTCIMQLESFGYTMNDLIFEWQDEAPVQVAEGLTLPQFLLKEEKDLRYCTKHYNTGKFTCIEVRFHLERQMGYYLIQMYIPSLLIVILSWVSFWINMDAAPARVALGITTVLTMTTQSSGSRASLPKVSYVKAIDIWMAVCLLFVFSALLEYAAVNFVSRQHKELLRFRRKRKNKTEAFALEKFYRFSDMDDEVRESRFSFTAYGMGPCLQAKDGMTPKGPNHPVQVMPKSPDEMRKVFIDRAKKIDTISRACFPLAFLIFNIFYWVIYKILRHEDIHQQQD

[12] = biological target: T1, Glycine receptor subunit alpha-3; assay: Binding affinity to human glycine alpha3 receptor expressed in HEK293T cells by SPR assay; design: species or system HEK-293T
[13] = Solubility in phosphate buffered saline; type: physicochemical
[14] = Solubility in fasted state simulated intestinal fluid; type: physicochemical
[15] = Ratio of unbound Cmax in mouse brain to EC50 for glycine alpha3 receptor in mouse model of spared nerve injury-induced tactile allodynia at 30 mg/kg, po
Procedure, shortened: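 Mice dosed orally; unbound brain Cmax is total brain concentration × brain fraction unbound, sampled at multiple time points. It is divided by EC₅₀ for potentiation of mouse GlyRα3.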

[16] = Ratio of unbound Cmax in mouse brain to EC50 for glycine alpha3 receptor in mouse model of spared nerve injury-induced tactile allodynia at 60 mg/kg, po
Plasma [17] = assay: Unbound Cmax in mouse plasma at 30 mg/kg, ip; type: ADME, organism-based; conditions: in vivo

| Compound | MEC [1] [µM] | Papp [2] [×10⁻⁶ cm/s] | microsomal CLint [7] [µL/min/mg] | other results |
| --- | --- | --- | --- | --- |
| CN1C(=O)[C@]2(F)CN(S(=O)(=O)c3ccc4c(c3)OCO4)C[C@@H]2c2cnccc21 (racemic) | > 25 | – | – | – |
| C[C@H]1[C@@H]2C(=O)N(C)c3ccncc3[C@@H]2CN1S(=O)(=O)c1ccc2c(c1)OCO2 | > 25 | – | – | – |
| CN1C(=O)[C@@H]2CN(S(=O)(=O)c3ccc4c(c3)OCO4)C[C@@H]2c2ccccc21 | 0.78 | 46 | – | Drug metabolism (Liver [3]): Metabolite_Detected; Drug metabolism (Liver [4]): Metabolite_Detected; Drug metabolism (Liver [5]): Metabolite_Detected; fCmax (Plasma [6]): 0.07 µM |
| CN1C(=O)[C@@H]2CN(S(=O)(=O)c3ccc4c(c3)OCO4)C[C@@H]2c2ccncc21 (racemic) | 6.3 | – | 225 | – |
| CN1C(=O)[C@H]2CN(S(=O)(=O)c3ccc4c(c3)OCO4)C[C@H]2c2cnccc21 | > 25 | 14 | 213 | efflux ratio (human MDR1): 1; efflux ratio (human BCRP): 0.9; Activity (Mus musculus [8]): inactive |
| C[C@@H]1[C@@H]2c3cnccc3N(C)C(=O)[C@@H]2CN1S(=O)(=O)c1ccc2c(c1)OCO2 | > 25 | – | – | – |
| CN1C(=O)[C@@H]2CN(S(=O)(=O)c3ccc4c(c3)OCO4)C[C@@H]2c2cc(F)ccc21 (racemic) | 0.78 | – | 761 | – |
| CN1C(=O)[C@@H]2CN(S(=O)(=O)c3ccc4ccoc4c3)C[C@@H]2c2cnccc21 | 1.56 | – | 115 | – |
| CC(C)C[C@H](CN)CC(=O)O | – | – | – | Activity (Mus musculus [9]): Active |
| CN1C(=O)[C@]2(C)CN(S(=O)(=O)c3ccc4c(c3)OCO4)C[C@@H]2c2ccccc21 (single isomer, unassigned) | > 25 | – | – | – |
| C[C@H]1[C@H]2c3cnccc3N(C)C(=O)[C@H]2CN1S(=O)(=O)c1ccc2c(c1)OCO2 | > 25 | – | – | – |
| CN1C(=O)[C@@H]2CN(S(=O)(=O)c3ccc4nc[nH]c4c3)C[C@@H]2c2cnccc21 | 3.1 | – | < 14 | Ratio [10]: 0.047 |
| C[C@@H]1[C@H]2C(=O)N(C)c3ccncc3[C@H]2CN1S(=O)(=O)c1ccc2c(c1)OCO2 | > 25 | – | – | EC50 [11]: > 25 µM; Kd [12]: > 20 µM |
| C[C@@H]1[C@H]2c3cnccc3N(C)C(=O)[C@H]2CN1S(=O)(=O)c1ccc2c(c1)OCO2 | > 25 | – | – | – |
| CN1C(=O)[C@@H]2CN(S(=O)(=O)c3ccc4c(c3)OCO4)C[C@@H]2c2ncccc21 | 0.78 | 45 | 136 | efflux ratio (human MDR1): 1.5; efflux ratio (human BCRP): 1; solubility [13]: 7 µM (≈ 2.71 µg/mL); solubility [14]: 28 µM (≈ 10.8 µg/mL); Ratio [15]: 0.006 |
| CN1C(=O)[C@@H]2CN(S(=O)(=O)c3ccc4c(c3)OCC4)C[C@@H]2c2cnccc21 | 1.56 | 28 | 177 | efflux ratio (human MDR1): 2.9; efflux ratio (human BCRP): 0.7; Ratio [16]: 0.38 |

| Compound | MEC [1] [µM] | Papp [2] [×10⁻⁶ cm/s] | microsomal CLint [7] [µL/min/mg] | other results |
| --- | --- | --- | --- | --- |
| C[C@@H]1[C@@H]2C(=O)N(C)c3ccncc3[C@@H]2CN1S(=O)(=O)c1ccc2c(c1)OCO2 | 3.1 | – | – | – |
| CN1C(=O)[C@@H]2CN(S(=O)(=O)c3ccc4c(c3)OCO4)C[C@@H]2c2cnccc21 | 0.2 | 52 | 151 | efflux ratio (human MDR1): 0.8; efflux ratio (human BCRP): 0.9; solubility [13]: 235 µM (≈ 91 µg/mL); solubility [14]: 296 µM (≈ 115 µg/mL); fold change (FC) (Mus musculus [8]): 4.9; Ratio [15]: 0.62 |
| C[C@H]1[C@@H]2c3cnccc3N(C)C(=O)[C@@H]2CN1S(=O)(=O)c1ccc2c(c1)OCO2 | > 25 | – | – | – |
| CN1C(=O)[C@@H]2CN(S(=O)(=O)c3ccc4c(c3)OCO4)C[C@@H]2c2cc(C#N)ccc21 (racemic) | 12.5 | – | 374 | – |
| CN1C(=O)[C@@H]2CN(S(=O)(=O)c3ccc4c(c3)OCO4)C[C@@H]2c2cc(O)ccc21 | 0.39 | 18 | 499 | efflux ratio (human MDR1): 3.2; efflux ratio (human BCRP): 3.1 |
| CN1C(=O)[C@]2(C#N)CN(S(=O)(=O)c3ccc4c(c3)OCO4)C[C@@H]2c2cnccc21 (racemic) | > 25 | – | – | – |
| CN1C(=O)[C@@H]2CN(S(=O)(=O)c3ccc4c(c3)OCO4)C[C@@H]2c2cccnc21 (racemic) | 3.1 | – | 760 | – |
| CN1C(=O)[C@H]2CN(S(=O)(=O)c3ccc4c(c3)OCO4)C[C@H]2c2ccccc21 | 6.3 | – | 2440 | – |
| O=S(=O)(c1ccc2c(c1)OCO2)N1C[C@@H]2c3ccccc3-n3ccnc3[C@@H]2C1 | 3.1 | 58 | 901 | efflux ratio (human MDR1): 1.7; efflux ratio (human BCRP): 1.3; fCmax (Plasma [17]): 0.13 µM |
| CN1C(=O)[C@@H]2CN(S(=O)(=O)c3ccc4ncn(C)c4c3)C[C@@H]2c2cnccc21 | 3.1 | – | – | – |
| CN1C(=O)[C@@H]2CN(S(=O)(=O)c3ccn4ccnc4c3)C[C@@H]2c2cnccc21 | 3.1 | 16 | 36 | efflux ratio (human MDR1): 30; efflux ratio (human BCRP): 8.3 |
| CN1C(=O)[C@@H]2CN(S(=O)(=O)c3ccc4c(c3)OCO4)C[C@]2(C)c2cnccc21 (racemic) | > 25 | – | – | – |
| CN1C(=O)[C@@H]2CN(S(=O)(=O)c3ccc(F)c(Cl)c3)C[C@@H]2c2cnccc21 | 3.1 | 49 | 432 | efflux ratio (human MDR1): 1.2; efflux ratio (human BCRP): 1.1 |
| CN1C(=O)[C@@H]2CN(S(=O)(=O)c3ccc4scnc4c3)C[C@@H]2c2cnccc21 | 1.56 | 48 | 79 | efflux ratio (human MDR1): 3.3; efflux ratio (human BCRP): 1.4; Ratio [16]: 0.15 |
| O=S(=O)(c1ccc2c(c1)OCO2)N1C[C@@H]2c3nccn3-c3ccccc3[C@@H]2C1 | 6.3 | – | 1670 | – |
